{"data": "Assay results of several laboratories", "read-out": "cell growth or viability", "note": "Lines come from different studies, so protocols differ. pIC50: −log10 of the molar value."}
{"SMILES": "Cc1cccc(-n2ncc(Cl)c(Cl)c2=O)c1", "cell line": "PC-9", "test": "resazurin", "setting": "96 h", "quantity": "pIC50", "result": 6.19}
{"SMILES": "C=CC(=O)Nc1cc(Nc2nccc(-c3cn(C)c4ccccc34)n2)c(OC)cc1N(C)CCN(C)C", "cell line": "PC-9", "setting": "72 h", "quantity": "pIC50", "result": 8.10}
{"SMILES": "CN[C@@H]1C[C@H]2O[C@@](C)([C@@H]1OC)n1c3ccccc3c3c4c(c5c6ccccc6n2c5c31)C(=O)NC4", "cell line": "SHP77", "test": "MTT", "quantity": "pIC50", "result": 7.80}
{"SMILES": "CC[C@@]1(OC(=O)[C@H](C)N)C(=O)OCc2c1cc1n(c2=O)Cc2cc3cc4c(cc3nc2-1)OCO4", "cell line": "HCT-116", "test": "MTT", "quantity": "pIC50", "result": 7.10}
{"SMILES": "COc1c2ccoc2cc2oc(=O)ccc12", "cell line": "HCT-116", "test": "WST-1", "setting": "48 h", "quantity": "pIC50", "result": 4.54}
{"SMILES": "CC1=C(O)C(=O)C=C2C1=CC=C1[C@@]2(C)CC[C@@]2(C)[C@@H]3C[C@](C)(C(=O)OCCCn4cc(C=O)c5ccccc54)CC[C@]3(C)CC[C@]12C", "cell line": "AGS", "test": "MTT", "setting": "48 h", "quantity": "pIC50", "result": 6.49}
{"SMILES": "CC(C)C[C@@H]1NC(=O)[C@H](Cc2ccccc2)NC(=O)[C@H](CCCCN)NC(=O)[C@H](CC(C)C)NC(=O)[C@H](C(C)C)NC1=O", "cell line": "HCT-116", "test": "thymidine uptake", "setting": "10 µM, 72 h", "quantity": "inhibition", "result": "0%"}
{"SMILES": "Cc1cc(N(CCO)CCO)ccc1C(=O)O", "cell line": "SN12K1", "quantity": "IC50", "result": "> 10 µg/mL"}
{"SMILES": "CC[C@@]1(OC(=O)C(C)c2ccc(CC(C)C)cc2)C(=O)OCc2c1cc1n(c2=O)Cc2cc3cc4c(cc3nc2-1)OCO4 (some centres unmarked)", "cell line": "HCT-116", "test": "MTT", "quantity": "pIC50", "result": "< 5.30"}
{"SMILES": "Cc1cccc2c(CNCC3(N4CCCC4)COC3)c[nH]c12", "cell line": "U-87 MG", "setting": "30 µM, 48 h", "quantity": "viability", "result": "3.42%"}
{"SMILES": "CC[C@@]1(OC(=O)CN)C(=O)OCc2c1cc1n(c2=O)Cc2cc3cc4c(cc3nc2-1)OCO4", "cell line": "HCT-116", "test": "MTT", "quantity": "pIC50", "result": 7.60}
{"SMILES": "COc1cc2c(c3c1C(=O)C[C@@H](c1ccccc1)O3)[C@H]1[C@@H](O2)OC(C)(C)[C@@H]1OC(C)=O", "cell line": "Raji", "test": "MTS", "setting": "72 h", "quantity": "pIC50", "result": "< 5.00"}
{"SMILES": "CC[C@H](C)[C@H](N)C(=O)O[C@]1(CC)C(=O)OCc2c1cc1n(c2=O)Cc2cc3cc4c(cc3nc2-1)OCO4", "cell line": "HCT-116", "test": "MTT", "quantity": "pIC50", "result": 7.19}
{"SMILES": "N.N.[Cl][Pt][Cl]", "cell line": "HCT-116", "setting": "24 h", "quantity": "pIC50", "result": 4.45}
